Consider 18 compounds from PubChem BioAssay AID488986 (Sanford-Burnham Center for Chemical Genomics, 2010).

Structures are written as SMILES. Activity calls are given as the source filed them.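 Rule for the calls: active = mean EC50 below 10 µM; inactive = the rest.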 Where only a bound is given, the exact number is not on record here.

For this test, the target named is Type-1 angiotensin II receptor (Homo sapiens) (UniProt P30556). Kind of test: AGTR1 activation selectivity check – cell-based, CHO-K1 PathHunter, luminescence, set 2, selectivity assay for APJ agonist project, SAR follow-up (AID 488986). Conditions: CHO-K1 AGTR1 PathHunter beta-arrestin, 90 min. In a few lines: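 Test system: CHO-K1 cells expressing human AT1 receptor, beta-arrestin fragment complementation. Doses: compound dose series with 1.32% final DMSO. Times: cells overnight, compounds 90 min 25 °C, reagent 60 min. Measured by: beta-gal complementation luminescence. Control set: 1 µM angiotensin II as high control. Reagent: angiotensin II at 1 µM final, as positive control stimulus.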
Sequence of Type-1 angiotensin II receptor (Homo sapiens) (P30556 whole entry, looked up, the tested form may be a part): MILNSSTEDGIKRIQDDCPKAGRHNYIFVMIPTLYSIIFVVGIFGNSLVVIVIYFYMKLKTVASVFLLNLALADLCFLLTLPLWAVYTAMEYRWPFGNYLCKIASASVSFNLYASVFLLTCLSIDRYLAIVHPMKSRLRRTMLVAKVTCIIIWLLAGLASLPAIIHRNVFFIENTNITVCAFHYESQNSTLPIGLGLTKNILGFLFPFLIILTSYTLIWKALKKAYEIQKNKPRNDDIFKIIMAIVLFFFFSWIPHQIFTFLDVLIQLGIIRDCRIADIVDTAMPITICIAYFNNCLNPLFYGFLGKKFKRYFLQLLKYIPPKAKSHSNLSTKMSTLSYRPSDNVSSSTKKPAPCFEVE

With `CCN1C(=O)/C(=C/C=C2/Sc3ccccc3N2CC)SC1=S`, the EC50 was > 79 µM (inactive).

In the case of `CCOc1cc2[nH]c(=S)n(CCN3CCC(C)CC3)c(=O)c2cc1OCC`, the EC50 is > 79 µM (inactive). Regarding `CCN1C(c2ccccc2)=C(c2ccccc2)S/C1=C\C=C1/SC(=S)N(C)C1=O`, the EC50 was 4.96 µM.

Consider `CCc1nnc(NC(=O)CSc2nc3cccnc3n2Cc2ccccc2)s1`, for which the EC50 was > 79 µM (inactive). In the case of `CCN1C(=O)/C(=C/C=C2/SC(c3ccccc3)=C(c3ccccc3)N2CC)SC1=S`, the EC50 was > 79 µM (inactive). On to `CC(C)C1=CC(=NOS(=O)(=O)c2ccccc2)C=C(C(C)C)C1=O`, for which the EC50 was > 79 µM (inactive).

As for `CCOc1ccc(S(=O)(=O)Nc2nc(-c3ccccc3)cs2)cc1`, the EC50 was > 79 µM (inactive). Regarding `CCOc1cc2[nH]c(=S)n(CCN3CCCCC3CC)c(=O)c2cc1OCC` (stereo not drawn), the EC50 is > 79 µM (inactive). Regarding `CCCCN(C)CCn1c(=S)[nH]c2cc(OCC)c(OCC)cc2c1=O`, the EC50 is > 79 µM (inactive). For `Cc1cc(C)n2nc3nc(N4CCCCC4)nc(-c4ccccc4)c3c2n1`, the EC50 was > 79 µM (inactive).

As for `CC1=CC(=O)C(C2CCCCC2)=C/C1=N/OS(=O)(=O)c1ccccc1`, the EC50 is > 79 µM (inactive). With `CC1=CC(=O)C=C/C1=N/OS(=O)(=O)c1ccc(C)cc1`, the EC50 was > 79 µM (inactive). Consider `CC1=C/C(=N/OS(=O)(=O)c2ccccc2)C(C(C)C)=CC1=O`, for which the EC50 was > 79 µM (inactive). Consider `CC1=CC(=NOS(=O)(=O)c2ccccc2)C(C)=CC1=O`, for which the EC50 was > 79 µM (inactive). As to `CCc1nnc(NC(=O)CSc2nc3cccnc3n2C2CCCCC2)s1`, the EC50 was > 79 µM (inactive). Then `CC1=CC(=O)C(C(C)(C)C)=C/C1=N/OS(=O)(=O)c1ccccc1`, with > 79 µM (inactive); and `Cc1cc(O)c(C2CCCCC2)cc1N=O`, with > 79 µM (inactive); and `CCOc1cc2[nH]c(=S)n(CCCC(=O)NCc3ccccn3)c(=O)c2cc1OCC`, with > 79 µM (inactive).

The EC50 is the concentration giving half of the maximal effect.
